Measurements: ChEMBL document CHEMBL4000205, “Synthesis and molecular modelling studies of phenyl linked oxadiazole-phenylhydrazone hybrids as potent antileishmanial agents” (Eur J Med Chem, 2017)

Key:
[1] = Selectivity index, ratio of IC50 for human THP1 cells to IC50 for promastigote form of Leishmania major JISH118 infected in human THP1 cells; type: toxicity, cell-based; settings: read-out: Ratio IC50
In short: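 Selectivity index taken as the IC50 in THP-1 cells divided by the antileishmanial IC50 from infected THP-1 macrophages.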

U-937 [2] = test: Cytotoxicity against human U937 cells up to 50 uM; type: cell-based
Leishmania major [3] = test: Antileishmanial activity against promastigote form of Leishmania major JISH118 infected in human THP1 cells by Giemsa staining; type: functional, cell-based; settings: JISH118, THP-1
In short: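 THP-1 cells grown in RPMI-1640 with 1% L-glutamine and 10% HIFBS, seeded at 5.0 x 10^4 macrophages/well and made adherent with PMA for 3 days at 37 °C, 5% CO2. Infected with stationary-stage L. major promastigotes (cultured at 26°C in Schneider's medium) at macrophage:parasite 1:5, held at 34 °C for 48 h. Extracellular parasites washed out, compounds added at various concentrations. Activity from % infected cells versus untreated after methanol fixation and Giemsa staining; triplicate.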

THP-1 = test: Cytotoxicity against human THP1 cells; type: cell-based
U-937 [4] = test: Cytotoxicity against human U937 cells; type: cell-based
Leishmania major [5] = test: Potency index, ratio of pentamidine IC50 to test compound IC50 for promastigote form of Leishmania major JISH118 infected in human THP1 cells; type: functional

SMILES | selectivity ratio [1] | Activity (U-937 [2]) | IC50 (Leishmania major [3]) [µM] | IC50 (THP-1) [µM] | IC50 (U-937 [4]) [µM] | Ratio IC50 (Leishmania major [5])
COc1ccccc1-c1nnc(-c2ccc(C(=O)N/N=C/c3cc(O)ccc3O)cc2)o1 | 22.4 | Non-Toxic | 4.46 | 100 | – | –
COc1ccccc1-c1nnc(-c2ccc(C(=O)N/N=C/c3ccc(Cl)cc3)cc2)o1 | – | Non-Toxic | 34.1 | – | – | –
COc1ccccc1-c1nnc(-c2ccc(C(=O)N/N=C/c3ccccc3F)cc2)o1 | 60.4 | Non-Toxic | 5.18 | 313 | – | –
COc1ccccc1-c1nnc(-c2ccc(C(=O)N/N=C/c3cccc(O)c3O)cc2)o1 | 72.6 | Non-Toxic | 1.4 | 102 | – | –
COc1ccccc1-c1nnc(-c2ccc(C(=O)N/N=C/c3ccc([N+](=O)[O-])cc3)cc2)o1 | 3.6 | Non-Toxic | 56.5 | 203 | – | –
COc1ccccc1-c1nnc(-c2ccc(C(=O)N/N=C/c3ccc(Cl)cc3Cl)cc2)o1 | 15.4 | – | 5.12 | 78.8 | 75.6 | –
COc1ccc(/C=N/NC(=O)c2ccc(-c3nnc(-c4ccccc4OC)o3)cc2)cc1O | 40.6 | Non-Toxic | 6.4 | 260 | – | –
COc1ccccc1-c1nnc(-c2ccc(C(=O)N/N=C/c3ccccn3)cc2)o1 | 7.4 | – | 9.06 | 67 | 68.6 | –
COc1ccccc1-c1nnc(-c2ccc(C(=O)N/N=C/c3cccc(F)c3)cc2)o1 | 55.6 | Non-Toxic | 6.35 | 353 | – | –
COc1ccccc1-c1nnc(-c2ccc(C(=O)N/N=C/c3ccccc3C)cc2)o1 | – | Non-Toxic | 34.1 | – | – | –
COc1ccccc1-c1nnc(-c2ccc(C(=O)N/N=C/c3ccccc3O)cc2)o1 | 50 | Non-Toxic | 4.14 | 207 | – | –
COc1ccccc1-c1nnc(-c2ccc(C(=O)N/N=C/c3ccc(C)cc3)cc2)o1 | – | Non-Toxic | 29.6 | – | – | –
COc1ccccc1-c1nnc(-c2ccc(C(=O)N/N=C/c3c(O)cc(O)cc3O)cc2)o1 | 2.6 | – | 4.78 | 12.4 | 15.2 | –
COc1ccccc1-c1nnc(-c2ccc(C(=O)N/N=C/c3ccncc3)cc2)o1 | 4.5 | Non-Toxic | 38.5 | 173 | – | –
COc1ccc(O)c(/C=N/NC(=O)c2ccc(-c3nnc(-c4ccccc4OC)o3)cc2)c1 | 18.6 | Non-Toxic | 16.3 | 303 | – | –
COc1ccccc1-c1nnc(-c2ccc(C(=O)N/N=C/c3ccc(O)cc3)cc2)o1 | 35 | Non-Toxic | 7.45 | 261 | – | –

SMILES | selectivity ratio [1] | Activity (U-937 [2]) | IC50 (Leishmania major [3]) [µM] | IC50 (THP-1) [µM] | IC50 (U-937 [4]) [µM] | Ratio IC50 (Leishmania major [5])
COc1ccccc1-c1nnc(-c2ccc(C(=O)N/N=C/c3cccc([N+](=O)[O-])c3)cc2)o1 | 1.6 | Non-Toxic | 74.2 | 119 | – | –
COc1ccccc1-c1nnc(-c2ccc(C(=O)N/N=C/c3ccc(O)cc3O)cc2)o1 | 27.5 | Non-Toxic | 3.78 | 104 | – | –
COc1ccccc1-c1nnc(-c2ccc(C(=O)N/N=C/c3ccccc3Cl)cc2)o1 | – | Non-Toxic | 29.1 | – | – | –
COc1ccc(/C=N/NC(=O)c2ccc(-c3nnc(-c4ccccc4OC)o3)cc2)c(O)c1 | 46.6 | Non-Toxic | 6.6 | 308 | – | –
COc1ccccc1-c1nnc(-c2ccc(C(=O)N/N=C/c3cccnc3)cc2)o1 | 3.6 | Non-Toxic | 46.5 | 167 | – | –
COc1ccccc1-c1nnc(-c2ccc(C(=O)N/N=C/c3ccc(O)c(O)c3)cc2)o1 | 105 | Non-Toxic | 0.95 | 100 | – | 7
COc1ccccc1-c1nnc(-c2ccc(C(=O)N/N=C/c3cccc(Cl)c3)cc2)o1 | – | Non-Toxic | 20.7 | – | – | –
COc1ccccc1-c1nnc(-c2ccc(C(=O)N/N=C/c3cccc(C)c3)cc2)o1 | – | Non-Toxic | 40.2 | – | – | –
COc1ccccc1-c1nnc(-c2ccc(C(=O)N/N=C/c3cc(O)c(O)cc3O)cc2)o1 | 5.5 | – | 0.98 | 5.4 | 7.46 | –
COc1cccc(/C=N/NC(=O)c2ccc(-c3nnc(-c4ccccc4OC)o3)cc2)c1 | – | Non-Toxic | 78.6 | – | – | –
COc1ccccc1-c1nnc(-c2ccc(C(=O)N/N=C/c3ccc(F)cc3)cc2)o1 | 30.1 | Non-Toxic | 14.2 | 427 | – | –
COc1ccc(/C=N/NC(=O)c2ccc(-c3nnc(-c4ccccc4OC)o3)cc2)cc1 | – | Non-Toxic | 74.2 | – | – | –
COc1ccccc1-c1nnc(-c2ccc(C(=O)N/N=C/c3cccc(O)c3)cc2)o1 | 22 | Non-Toxic | 18.1 | 398 | – | –
COc1ccccc1-c1nnc(-c2ccc(C(=O)N/N=C/c3ccccc3[N+](=O)[O-])cc2)o1 | 2.5 | Non-Toxic | 64.5 | 161 | – | –
N=C(N)c1ccc(OCCCCCOc2ccc(C(=N)N)cc2)cc1 [PENTAMIDINE] | 1.1 | – | – | 7.7 | 6.02 | –
